Source: PubChem BioAssay
Results filed as inconclusive are left out.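 How the source made its calls, unless noted: active means cell viability at or below a set limit in both duplicate runs, the limit being the all-compound median minus 4 SD (cut at about 23% in these data, passing the limit was not always enough); inconclusive means no clear call, values can overlap the other calls; inactive means the rest.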

Columns and labels:
[1] = OD615 S. cerevisiae growth inhibition, permissive medium, pilot counter-assay, permissive growth control for S. cerevisiae lifespan shortening project (AID 705;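 active means growth inhibition above 25% in both replicates, a cutoff set 3 SD above the mean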); settings: OD615, 24 h, at 10 µM, active compounds read high
Outline: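 System: S. cerevisiae with engineered DeaD lifespan system. Medium: SC raffinose/galactose permissive medium. Doses: single compound dose of 10 µM, 0.25% DMSO final. Schedule: 24 h exposure, 30 °C. Measured by: OD615 turbidity read. Read-out: growth inhibition.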

[2] = Restrictive medium S. cerevisiae growth inhibition, OD615, pilot screen of yeast lifespan reduction project, restrictive growth control (AID 706;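 active means growth inhibition above a set limit, 3 SD over mean compound inhibition, in both replicates, cut at about 43% in these data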;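 further: modified DeaD lifespan yeast strain shifted to restrictive glucose medium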); settings: OD615, 48 h, at 10 µM, active compounds read high
Outline: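 Assay system – genetically modified Saccharomyces cerevisiae, DeaD replicative lifespan assay strain · Medium – CSMM-D glucose medium · Doses – 10 µM compound, 0.25% DMSO · Times – 4 h pre-incubation, 48 h exposure at 30 °C · Signal – optical density at 615 nm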

[3] = viability gain of MRP-1-high H69AR cells under doxorubicin, pilot screen, MRP-1 activator project, CellTiter-Glo, duplicate (AID 807;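 active means viability increase at or above a cutoff of the median across tested compounds plus 3 SD, cut at about 8.5% in these data, passing the limit was not always enough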;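 further: compound pretreatment 18-22 h then 72 h combined with doxorubicin; 0% = doxorubicin alone and 100% = vehicle without doxorubicin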); settings: H69AR viability with doxorubicin, CellTiter-Glo luminescence; at 10 µM; active compounds read high
[4] = growth suppression of beta-catenin knockout HCT116, pilot screen, human colon tumor cells (AID 823); settings: CellTiter-Glo, 60 h, at 10 µM, active compounds read low;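 further: 0% = wells killed by 20 µM Hyamine and 100% = untreated DMSO cell wells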
[5] = growth suppression of PTEN-deleted HCT116, pilot screen, cell-based, HCT116 clonal line, CellTiter-Glo (AID 824;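 active means viability at or below 27.92% in each of two runs, the all-compound median minus 4 SD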;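 further: 0% = 20 µM Hyamine control and 100% = vehicle cell control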); settings: 60 h, at 10 µM, active compounds read low
[6] = inhibitors of the yeast RAM network, pilot screen, dse1pr::URA3 reporter, 5-FOA selection (AID 869;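 active means inhibition over a set limit, the all-compound mean plus 3 SD, in both replicate runs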;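 further: 0% = DMSO wells with no growth and 100% = 10 µM 1-NA-PP1 with full growth; RAM network block rescues cells from 5-FOA so hits raise OD615 growth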); settings: S. cerevisiae dse1pr::URA3 5-FOA growth, OD615, 2 d; at 10 µM; active compounds read high; strain carries analog-sensitive mutant Cbk1 kinase
[7] = RAM signaling pathway blockade in yeast – S. cerevisiae, Pdr1DBD-CYC8 efflux-inhibited sensitized strain, primary screen (AID 1298;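 active means RAM network inhibition above 8.4% in each of two replicates, 3 SD over the compound average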;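 further: 0% = DMSO untreated cells without growth and 100% = 10 µM 1-NA-PP1 full growth; higher means more yeast growth rescued from 5-FOA killing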); settings: S. cerevisiae cbk1-as DSE1-URA3 strain, 5-FOA growth OD615, 2 d; at 50 µM; active compounds read high

Cn1cc(S(=O)(=O)Nc2ccc(F)cc2F)c(=O)n(C)c1=O
inactive: growth inhibition [1] -11.6% | growth inhibition [2] 0.815% | viability increase [3] 0.9% | viability [4] 98.8% | viability [5] 95% | inhibition [6] 1.39% | RAM network inhibition [7] 1.28%

CCOc1ccc(NC(=O)CSc2nc3c(c(=O)n2-c2ccccc2OC)SCC3)cc1
inactive: growth inhibition [1] -4.54% | growth inhibition [2] -3.66% | viability increase [3] -2.57% | viability [4] 94.3% | viability [5] 82.5% | inhibition [6] 0.805% | RAM network inhibition [7] 1.18%

Cc1cc(C(=O)NCc2cccs2)n(-c2ccccc2)n1
inactive: growth inhibition [1] -10.7% | growth inhibition [2] -6.11% | viability increase [3] 0.91% | viability [4] 102% | viability [5] 90.6% | inhibition [6] 1.03% | RAM network inhibition [7] 5.86%

Cc1cc(C)c(NC(=O)c2ccc(S(=O)(=O)N3CCOCC3)cc2)c(C)c1
inactive: growth inhibition [1] -9.41% | growth inhibition [2] -8.03% | viability increase [3] -2.1% | viability [4] 101% | viability [5] 98.1% | inhibition [6] 0.57% | RAM network inhibition [7] 0.69%

O=C(Cn1cnc2c(nnn2Cc2ccc(Cl)cc2)c1=O)N1CCN(c2ccccc2)CC1
inactive: growth inhibition [1] -7.16% | growth inhibition [2] -12.6% | viability increase [3] 3.63% | viability [4] 82.3% | viability [5] 80.5% | inhibition [6] 1.98% | RAM network inhibition [7] 6.43%

COCCCNC(=O)c1cc2c(-c3ccc(Cl)cc3)nn(C)c2s1
inactive: growth inhibition [1] -0.14% | growth inhibition [2] 1.75% | viability increase [3] -6.69% | viability [4] 82.9% | viability [5] 84.5% | inhibition [6] 3.08% | RAM network inhibition [7] 3.67%

CCN(c1cccc(C)c1)S(=O)(=O)c1cccc2nsnc12
inactive: growth inhibition [1] -12.6% | growth inhibition [2] -20.3% | viability increase [3] -3.59% | viability [4] 77.1% | viability [5] 88.8% | inhibition [6] 1.4% | RAM network inhibition [7] 4.75%

CC(C)(C)NC(=O)c1cnn2c1NC(c1ccc(F)cc1)CC2C(F)(F)F (centres undefined)
inactive: growth inhibition [1] -14.6% | growth inhibition [2] -18.1% | viability increase [3] -0.08% | viability [4] 89.5% | viability [5] 87.1% | inhibition [6] 3.81% | RAM network inhibition [7] 6.9%

COc1ccc(S(=O)(=O)N2CCCN(S(=O)(=O)c3ccc(OC)cc3C)CC2)c(C)c1
inactive: growth inhibition [1] -12.6% | growth inhibition [2] -4.12% | viability increase [3] -6.52% | viability [4] 87.2% | viability [5] 84.7% | inhibition [6] -0.105% | RAM network inhibition [7] 3.22%

CCOC(=O)c1cccc(NC(=O)CNC(=O)C2CCCCC2)c1
inactive: growth inhibition [1] 3.97% | growth inhibition [2] 2.92% | viability increase [3] -0.32% | viability [4] 96.1% | viability [5] 99.2% | inhibition [6] 0.655% | RAM network inhibition [7] -0.72%

COc1ccccc1CNC(=O)c1cnc2sccn2c1=O
inactive: growth inhibition [1] -5.31% | growth inhibition [2] -12.4% | viability increase [3] -2.45% | viability [4] 107% | viability [5] 90.3% | inhibition [6] 2.37% | RAM network inhibition [7] 2.72%

CCN1CCN(C(=O)c2cc3c(-c4ccc(Cl)cc4)nn(C)c3s2)CC1
inactive: growth inhibition [1] -4.23% | growth inhibition [2] 16% | viability increase [3] -7.68% | viability [4] 38.5% | viability [5] 52.7% | inhibition [6] 2.21% | RAM network inhibition [7] 1.3%

CCN1CCN(C(c2cccs2)C(C)NC(=O)c2cccc(OC)c2)CC1 (centres undefined)
inactive: growth inhibition [1] -2.49% | growth inhibition [2] -14.8% | viability increase [3] -2.25% | viability [4] 103% | viability [5] 89.7% | inhibition [6] -0.09% | RAM network inhibition [7] -0.01%

Cn1c(C(=O)NCCc2ccsc2)cc2c(=O)n(C)c3ccccc3c21
inactive: growth inhibition [1] -13.2% | growth inhibition [2] -8.68% | viability increase [3] -4.49% | viability [4] 105% | viability [5] 92.2% | inhibition [6] 2.64% | RAM network inhibition [7] 4.41%

CSc1ccc(C2NC(=O)c3c(sc4c3CCN(C)C4)N2)cc1 (centres undefined)
inactive: growth inhibition [1] -13.2% | growth inhibition [2] -0.305% | viability increase [3] -2.7% | viability [4] 78.2% | viability [5] 92.5% | inhibition [6] -0.285% | RAM network inhibition [7] 4.99%

O=C(CCn1c(=S)[nH]c2ccccc2c1=O)N1CCOCC1
inactive: growth inhibition [1] -0.255% | growth inhibition [2] 9.25% | viability increase [3] 0.5% | viability [4] 105% | viability [5] 103% | inhibition [6] 0.715% | RAM network inhibition [7] -0.13%

CS(=O)(=O)c1ccc(N)cc1
inactive: growth inhibition [1] -13.1% | growth inhibition [2] -8.62% | viability increase [3] -2.37% | viability [4] 103% | viability [5] 88.9% | inhibition [6] 2.72% | RAM network inhibition [7] 1.16%
